Holding throughout (type): functional
In assay [1] the test system is Staphylococcus aureus. In words: Antibacterial activity against fusidic acid-resistant Staphylococcus aureus AH199 harboring TAA stop codon at nucleotide 241 in rplF gene after 18 to 24 hrs by Etest strip assay. The essentials: (§1)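 Mutants of lab strain 8325-4 were selected on LA with FA 2 μg/ml for 48 h at 37°C and purified on selective medium. For the MIC, one colony was suspended in 0.9% NaCl to 0.5 McFarland and swabbed onto Mueller-Hinton agar. An Etest strip was applied and plates were incubated at 37°C for 18–24 h until the lawn was evident.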

Assay [2] has as its system Staphylococcus aureus. Briefly: Antibacterial activity against fusidic acid-susceptible wild type Staphylococcus aureus 8325-4 after 18 to 24 hrs by Etest strip assay. The essentials: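 The inoculum was a single colony suspended in 0.9% NaCl to 0.5 McFarland and swabbed over a Mueller-Hinton agar plate. An Etest gradient strip was then applied, and the plate was incubated at 37°C for 18 to 24 h until lawn growth was evident. MIC was read from the strip following the manufacturer's instructions.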

In assay [3] the test system is Staphylococcus aureus. In words: Antibacterial activity against fusidic acid-resistant Staphylococcus aureus AH209 harboring deletion of nucleotide 404-427 in rplF gene after 18 to 24 hrs by Etest strip assay. The essentials:
as §1

For assay [4], the system named is Staphylococcus aureus. Briefly: Antibacterial activity against kanamycin-resistant and fusidic acid-susceptible Staphylococcus aureus AH297 harboring Ser660Pro mutation in fusA gene after 18 to 24 hrs by Etest strip assay. The gist of the method: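 Etest MIC: a single colony was suspended in 0.9% NaCl to 0.5 McFarland and swabbed over Mueller-Hinton agar. The strip was applied and plates were incubated at 37°C for 18 to 24 h until an SCV lawn grew.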

In assay [5] the test system is Staphylococcus aureus. Briefly: Antibacterial activity against fusidic acid-resistant Staphylococcus aureus AH194 harboring Pro404Leu mutation in fusA gene after 18 to 24 hrs by Etest strip assay. The gist of the method:
as §1

Assay [6] has as its system Staphylococcus aureus. Briefly: Antibacterial activity against kanamycin-resistant Staphylococcus aureus AH348 (SCV-20) harboring TGA stop codon at nucleotide 244 in rplF gene after 18 to 24 hrs by Etest strip assay. The essentials:
(§2)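 SCVs of a Rifr 8325-4 derivative were selected on LA with KAN at 8, 16 or 24 μg/ml for 48 h at 37°C. They were purified at the same KAN level and screened on LA plus FA 1 μg/ml.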

For assay [7], the system named is Staphylococcus aureus. In words: Antibacterial activity against kanamycin-resistant Staphylococcus aureus AH339 (SCV-11) harboring -1 frameshift mutation at nucleotide 144 in rplF gene after 18 to 24 hrs by Etest strip assay. The essentials:
as §2

Assay [8] deals with Staphylococcus aureus. In words: Antibacterial activity against stationary-phase rifampin-resistant Staphylococcus aureus 8325-4 culture assessed as number of viable colonies at 8 ug/ ml after 48 hrs. The gist of the method: (§3)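 Twenty independent stationary-phase overnight LB cultures of the Rifr 8325-4 derivative were made; 108 cells from each were spread on LA with kanamycin at 8, 16 or 24 μg/ml. Plates were incubated 48 h at 37°C so that slow-growing variants could form visible colonies, and Kanr colonies were counted.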

The test system of assay [9] is Staphylococcus aureus. In words: Antibacterial activity against stationary-phase rifampin-resistant Staphylococcus aureus 8325-4 culture assessed as number of viable colonies at 16 ug/ ml after 48 hrs. The gist of the method:
as §3

The test system of assay [10] is Staphylococcus aureus. In words: Antibacterial activity against stationary-phase rifampin-resistant Staphylococcus aureus 8325-4 culture assessed as number of viable colonies at 24 ug/ ml after 48 hrs. The essentials:
as §3

Our source for the MIC and Activity values is ChEMBL document CHEMBL1151442, “Genetic and phenotypic identification of fusidic acid-resistant mutants with the small-colony-variant phenotype in Staphylococcus aureus” (2007).

SMILES strings stand for the structures. In brackets after ≈: the same amount, converted by molar mass.

Regarding `CC(=O)O[C@H]1C[C@@]2(C)[C@@H](C[C@@H](O)[C@H]3[C@@]4(C)CC[C@@H](O)[C@@H](C)[C@@H]4CC[C@@]32C)/C1=C(\CCC=C(C)C)C(=O)O` [FUSIDIC ACID], the MIC against Staphylococcus aureus [1] turned out to be 4 µg/mL (≈ 7.74 µM); in the assay with Staphylococcus aureus [2], 0.125 µg/mL (≈ 0.242 µM); with Staphylococcus aureus [3], 4 µg/mL (≈ 7.74 µM); against Staphylococcus aureus [4], 2 µg/mL (≈ 3.87 µM); with Staphylococcus aureus [5], 4 µg/mL (≈ 7.74 µM); in the assay on Staphylococcus aureus [6], 8 µg/mL (≈ 15.5 µM). Further, the MIC in the assay on Staphylococcus aureus [7] came to 6 µg/mL.

For the compound `NC[C@H]1O[C@H](O[C@H]2[C@H](O)[C@@H](O[C@H]3O[C@H](CO)[C@@H](O)[C@H](N)[C@H]3O)[C@H](N)C[C@@H]2N)[C@H](O)[C@@H](O)[C@@H]1O` [KANAMYCIN], the MIC against Staphylococcus aureus [1] is 8 µg/mL (≈ 16.5 µM); against Staphylococcus aureus [2] it was 1.5 µg/mL (≈ 3.1 µM); against Staphylococcus aureus [3], 8 µg/mL (≈ 16.5 µM); in the assay on Staphylococcus aureus [4], 24 µg/mL (≈ 49.5 µM); against Staphylococcus aureus [5] it was 2 µg/mL (≈ 4.13 µM); against Staphylococcus aureus [6], 8 µg/mL (≈ 16.5 µM). For the same compound, the minimal inhibitory concentration (MIC) with Staphylococcus aureus [7] is 64 µg/mL. For the same compound, the Activity with Staphylococcus aureus [8] is 1000; in the assay with Staphylococcus aureus [9], 200; in the assay on Staphylococcus aureus [10], 30.

Regarding `CN[C@@H]1[C@H](O[C@H]2[C@H](O[C@H]3[C@H](O)[C@@H](O)[C@H](N=C(N)N)[C@@H](O)[C@@H]3N=C(N)N)O[C@@H](C)[C@]2(O)C=O)O[C@@H](CO)[C@H](O)[C@H]1O` [STREPTOMYCIN], the MIC against Staphylococcus aureus [1] was determined as 16 µg/mL (≈ 27.5 µM); against Staphylococcus aureus [2], 3 µg/mL (≈ 5.16 µM); with Staphylococcus aureus [3] it was 16 µg/mL (≈ 27.5 µM); against Staphylococcus aureus [5] it was 8 µg/mL (≈ 13.8 µM); in the assay on Staphylococcus aureus [6], 16 µg/mL (≈ 27.5 µM); in the assay on Staphylococcus aureus [7] it was 128 µg/mL.

A word on the MIC: it is the lowest concentration that inhibits growth of the organism.
